Assay results gathered from unrelated publications.
Lines come from different studies, so protocols differ.
Target: Mitogen-activated protein kinase kinase kinase 20 (MAP3K20, Homo sapiens, UniProt Q9NYL2)

Cn1cc(-c2cccc(N3CCc4c(sc5c4CC(C)(C)C5)C3=O)c2CO)cc(Nc2ccncn2)c1=O — inhibition (enzyme activity, inhibitor; 1 µM): -1%
Cc1ccc(C(=O)Nc2ccc(CN3CCN(C)CC3)c(C(F)(F)F)c2)cc1C#Cc1cnc2cccnn12 — ΔTm (thermal stability, DSF; 10 µM): 15 °C
Cn1cc(-c2cc(F)cc(N3CCn4c(cc5c4CCCC5)C3=O)c2CO)cc(Nc2ccc(N3CCN(C4COC4)CC3)cn2)c1=O — inhibition (enzyme activity, inhibitor; 0.1 µM): -3%
Nc1ncc(-c2nc(N3CCOCC3)nc(N3CCOCC3)n2)c(C(F)F)n1 — remaining binding (binding, competition with immobilised ligand; 10 µM): 80%
COc1ncccc1-c1cnn2ccc(N3CCN(C(=O)OC(C)C)CC3)nc12 — remaining binding (binding, competition with immobilised ligand; 1 µM): 78%
CC(C)(C)c1cc(C=C(C#N)C#N)cc(Br)c1O — remaining activity (enzyme activity, inhibitor; 0.5 µM): 91.2%
COc1cc(Nc2ncc(F)c(Nc3ccc4c(n3)NC(=O)C(C)(C)O4)n2)cc(OC)c1OC — inhibition (binding; 10 µM): 44%
Cc1nn(C)cc1-c1nc2c(N3CCN(Cc4ccc(Cl)cc4)CC3)c(Cl)cnc2[nH]1 — remaining binding (binding, competition with immobilised ligand; 1 µM): 71%
O=c1[nH]c2ccccc2n1C1CCN(Cc2ccc(-c3[nH]c4cc5ncnc5cc4nc3-c3ccccc3)cc2)CC1 — remaining signal (cell-free assay; 0.5 µM): 106%
Cn1cncc1[C@](O)(COc1ccc(C#N)cc1-c1ccc(OC(F)(F)F)cc1)c1ccc(C#N)cc1 — remaining binding (cell-free assay, competition with immobilised ligand; 1 µM): 100%
